Several values for one entry are separate records, joined by “and”; a condition that tells them apart may be missing. Identical values can stand only once.
How the values were obtained:
Canis familiaris = species on record: Canis familiaris; test: Effective dose required to increase myocardial contractility in dog.; format: functional; details: Canis lupus familiaris, Myocardium
In short: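 Anesthetized mongrel dogs (either sex): pentobarbital 35 mg/kg iv, then 5 mg kg⁻¹ h⁻¹ infusion. After 30-min control, compound in saline or dilute HCl/NaOH diluted with saline given iv over 1 min, cumulative half-log doses (typically four to six), 10–30 min apart.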

Phosphodiesterase 1 [1] = molecular target: T1, Phosphodiesterase 1 (Homo sapiens, UniProt P54750+Q01064+Q14123); test: Inhibition of cAMP PDE I enzyme in guinea pig at 1E-4M; format: protein assay; details: Cavia porcellus; target entry is the homologue from another species
[2] = molecular target: T2, cGMP-dependent 3',5'-cyclic phosphodiesterase (Homo sapiens, UniProt O00408); test: Inhibition of cAMP PDE II enzyme in guinea pig at 1E-4M; details: Cavia porcellus; target entry is the homologue from another species
[3] = molecular target: T2, cGMP-dependent 3',5'-cyclic phosphodiesterase; test: Inhibition of cGMP PDE II enzyme in guinea pig at 1E-4M; details: Cavia porcellus; target entry is the homologue from another species
Phosphodiesterase 1 [4] = molecular target: T1, Phosphodiesterase 1; test: Inhibition of cGMP PDE I enzyme in guinea pig at 1E-5M concentration; format: protein assay; details: Cavia porcellus; target entry is the homologue from another species
Phosphodiesterase 1 [5] = molecular target: T1, Phosphodiesterase 1; test: Inhibition of cGMP PDE I enzyme in guinea pig at 1E-4M; format: protein assay; details: Cavia porcellus; target entry is the homologue from another species
Phosphodiesterase 3 [6] = molecular target: T3, Phosphodiesterase 3 (Homo sapiens, UniProt Q14432+Q13370); test: Inhibition of cAMP PDE III enzyme in guinea pig at 1E-5M concentration; format: protein assay; details: Cavia porcellus; target entry is the homologue from another species
[7] = molecular target: T2, cGMP-dependent 3',5'-cyclic phosphodiesterase; test: Inhibition of cAMP PDE II enzyme in guinea pig at 1E-5M concentration; details: Cavia porcellus; target entry is the homologue from another species
[8] = molecular target: T2, cGMP-dependent 3',5'-cyclic phosphodiesterase; test: Inhibition of cGMP PDE II enzyme in guinea pig at 1E-5M concentration; details: Cavia porcellus; target entry is the homologue from another species
Phosphodiesterase 1 [9] = molecular target: T1, Phosphodiesterase 1; test: Inhibition of cAMP PDE I enzyme in guinea pig at 1E-5M concentration; format: protein assay; details: Cavia porcellus; target entry is the homologue from another species
Phosphodiesterase 1 [10] = molecular target: T1, Phosphodiesterase 1; test: Inhibition of cAMP PDE I enzyme in guinea pig at 1E-4M concentration.; format: protein assay; details: Cavia porcellus; target entry is the homologue from another species
Phosphodiesterase 3 [11] = molecular target: T3, Phosphodiesterase 3; test: Inhibition of cAMP PDE III enzyme in guinea pig at 1E-4M concentration.; format: protein assay; details: Cavia porcellus; target entry is the homologue from another species
Phosphodiesterase 1 [12] = molecular target: T1, Phosphodiesterase 1; test: Inhibition of cGMP PDE I enzyme in guinea pig at 1E-4M concentration; format: protein assay; details: Cavia porcellus; target entry is the homologue from another species
[13] = Ratio of IC50 values for PDE III and PDE II.
PDE II (Cavia porcellus) = test: Inhibition of cAMP PDE II enzyme in guinea pig at 1E-4M concentration.
Phosphodiesterase 3 [14] = molecular target: T3, Phosphodiesterase 3; test: Inhibitory concentration against cAMP PDE III enzyme in guinea pig; format: protein assay, Cavia porcellus; details: target entry is the homologue from another species
[15] = molecular target: T2, cGMP-dependent 3',5'-cyclic phosphodiesterase; test: Inhibition of cGMP PDE II enzyme in guinea pig at 1E-4M concentration; details: Cavia porcellus; target entry is the homologue from another species
PDE I (Cavia porcellus) [16] = test: Inhibitory concentration against cGMP PDE I enzyme in guinea pig
[17] = molecular target: T2, cGMP-dependent 3',5'-cyclic phosphodiesterase; test: Inhibitory concentration against cAMP PDE II enzyme in guinea pig; parameters: species or system Cavia porcellus; details: target entry is the homologue from another species
[18] = molecular target: T2, cGMP-dependent 3',5'-cyclic phosphodiesterase; test: Inhibitory concentration against cGMP PDE II enzyme in guinea pig; parameters: species or system Cavia porcellus; details: target entry is the homologue from another species
[19] = Ratio of IC50 values for PDE III and PDE I.
PDE I (Cavia porcellus) [20] = test: Inhibitory concentration against cAMP PDE I enzyme in guinea pig
Phosphodiesterase 1 [21] = molecular target: T1, Phosphodiesterase 1; test: Inhibitory concentration against cGMP PDE I enzyme in guinea pig; format: protein assay, Cavia porcellus; details: target entry is the homologue from another species
Phosphodiesterase 1 [22] = molecular target: T1, Phosphodiesterase 1; test: Inhibitory concentration against cAMP PDE I enzyme in guinea pig; format: protein assay, Cavia porcellus; details: target entry is the homologue from another species
Phosphodiesterase 3 [23] = molecular target: T3, Phosphodiesterase 3; test: Inhibition of cAMP PDE III enzyme in guinea pig at 1E-4M; format: protein assay; details: Cavia porcellus; target entry is the homologue from another species

T2 sequence (O00408 whole entry): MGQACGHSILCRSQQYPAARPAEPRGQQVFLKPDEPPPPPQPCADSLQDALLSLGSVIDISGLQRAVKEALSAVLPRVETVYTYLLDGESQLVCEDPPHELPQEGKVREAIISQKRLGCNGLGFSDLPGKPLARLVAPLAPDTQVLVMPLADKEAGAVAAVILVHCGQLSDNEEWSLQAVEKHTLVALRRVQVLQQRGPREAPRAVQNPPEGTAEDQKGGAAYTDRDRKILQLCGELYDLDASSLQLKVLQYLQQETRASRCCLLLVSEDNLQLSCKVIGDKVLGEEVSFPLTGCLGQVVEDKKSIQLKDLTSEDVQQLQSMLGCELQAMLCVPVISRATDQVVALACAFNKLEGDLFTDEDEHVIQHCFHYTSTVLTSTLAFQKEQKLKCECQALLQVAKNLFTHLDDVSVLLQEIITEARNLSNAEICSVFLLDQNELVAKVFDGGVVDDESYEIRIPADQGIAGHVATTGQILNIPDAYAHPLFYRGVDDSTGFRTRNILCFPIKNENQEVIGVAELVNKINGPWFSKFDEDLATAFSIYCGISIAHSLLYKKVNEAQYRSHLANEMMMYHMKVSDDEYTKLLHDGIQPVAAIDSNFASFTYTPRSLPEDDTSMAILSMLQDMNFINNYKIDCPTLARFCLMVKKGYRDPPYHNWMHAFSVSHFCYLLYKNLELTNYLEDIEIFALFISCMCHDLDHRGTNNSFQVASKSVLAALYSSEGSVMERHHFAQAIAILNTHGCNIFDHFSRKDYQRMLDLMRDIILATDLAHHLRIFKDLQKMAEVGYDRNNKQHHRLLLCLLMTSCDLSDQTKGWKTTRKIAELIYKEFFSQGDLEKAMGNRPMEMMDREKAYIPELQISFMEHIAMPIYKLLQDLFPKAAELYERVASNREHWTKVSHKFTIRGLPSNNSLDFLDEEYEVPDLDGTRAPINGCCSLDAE

| inhibition [2] [%] | inhibition [3] [%] | inhibition (Phosphodiesterase 1 [4]) [%] | inhibition (Phosphodiesterase 3 [6]) [%] | inhibition [7] [%] | inhibition [8] [%] | inhibition (Phosphodiesterase 1 [9]) [%] | inhibition (Phosphodiesterase 1 [10]) [%] | inhibition (Phosphodiesterase 3 [11]) [%] | inhibition (Phosphodiesterase 1 [12]) [%] | Ratio [13] | inhibition (PDE II (Cavia porcellus)) [%] | IC50 (Phosphodiesterase 3 [14]) [µM] | inhibition [15] [%] | IC50 (PDE I (Cavia porcellus) [16]) [µM] | IC50 [17] | IC50 [18] [µM] | Ratio [19] | IC50 (PDE I (Cavia porcellus) [20]) [µM] | SMILES | ED50 (Canis familiaris) [mg/kg] | other results |
| --- | --- | --- | --- | --- | --- | --- | --- | --- | --- | --- | --- | --- | --- | --- | --- | --- | --- | --- | --- | --- | --- |
| 17 | 20 | 3 | 57 | 4 | 7 | 3 | 8 | 76 | 10 | – | – | – | – | – | – | – | – | – | O=C1CCC(c2ccc(-n3ccnc3)cc2)=NN1 [IMAZODAN] | 0.045 | – |
| 27 | 26 | 2 | 25 | 15 | 7 | 0 | – | – | – | – | – | 43 | – | – | – | – | – | – | CC1CC(c2ccc(-n3ccnc3)cc2)=NNC1=O (configuration not stated) | 1 | inhibition (Phosphodiesterase 1 [1]): 8%; inhibition (Phosphodiesterase 1 [5]): 8%; inhibition (Phosphodiesterase 3 [23]): 63%; IC50 (Phosphodiesterase 1 [21]): > 1000 µM; IC50 (Phosphodiesterase 1 [22]): > 1000 µM |
| – | – | 3 | 28 | 10 | 10 | 6 | 9 | 65 | 8 | 121 | 21 | 40 | 28 | > 1000 | 330 µM | 340 | 43 | 930 | O=C1CCC(c2cccc(-n3ccnc3)c2)=NN1 | 0.3 | – |
| – | – | 9 | 66 | 24 | 24 | 9 | 25 | 88 | 36 | 28.5 | 67 | 1.2 | 70 | 220 | 42 µM | 34 | 4.3 | 280 | O=C1CCC(c2ccc(-n3cnc4ccccc43)cc2)=NN1 | 0.1 | – |
| – | 24 | 6 | 33 | 6 | 7 | 7 | – | 51 | – | – | 20 | – | – | – | – | – | – | – | O=C1CCC(c2ccc(-n3cncn3)cc2)=NN1 | – | – |

The remaining lines, values behind:

| SMILES | inhibition [2] [%] | inhibition [3] [%] | inhibition (Phosphodiesterase 1 [4]) [%] | inhibition (Phosphodiesterase 3 [6]) [%] | inhibition [7] [%] | inhibition [8] [%] | inhibition (Phosphodiesterase 1 [9]) [%] | inhibition (Phosphodiesterase 1 [10]) [%] | inhibition (Phosphodiesterase 3 [11]) [%] | inhibition (Phosphodiesterase 1 [12]) [%] | Ratio [13] | inhibition (PDE II (Cavia porcellus)) [%] | IC50 (Phosphodiesterase 3 [14]) [µM] | inhibition [15] [%] | IC50 (PDE I (Cavia porcellus) [16]) [µM] | IC50 [17] | IC50 [18] [µM] | Ratio [19] | IC50 (PDE I (Cavia porcellus) [20]) [µM] | ED50 (Canis familiaris) [mg/kg] | other results |
| --- | --- | --- | --- | --- | --- | --- | --- | --- | --- | --- | --- | --- | --- | --- | --- | --- | --- | --- | --- | --- | --- |
| CC1CC(O)=NN=C1c1ccc(-n2ccnc2)cc1 (configuration not stated) [CI-930] | 18 | 23 | 9 | 69 | 5 | 7 | 3 | – | – | – | – | – | – | – | – | – | – | – | – | 0.013 | inhibition (Phosphodiesterase 1 [1]): 9%; inhibition (Phosphodiesterase 1 [5]): 12% |
| CC1CC(=O)NN=C1c1ccc(-n2cnc3c2CCCC3)cc1 (configuration not stated) [TETRAHYDROBENXIMIDAZOLE] | – | – | 17 | 64 | 21 | 21 | 13 | 57 | 90 | 54 | 3.2 | 65 | 0.15 | 68 | 85 | 46 µM | 43 | 2 | 75 | 0.025 | – |
| Nc1cc(-c2ccncc2)c[nH]c1=O [INAMRINONE] | – | – | – | – | – | – | – | – | – | – | – | – | – | – | – | 720 µM and 580 µM | – | – | – | – | IC50 (Phosphodiesterase 1 [21]): > 1000 µM; IC50 (Phosphodiesterase 1 [22]): > 1000 µM |
| Oc1ccc(-c2ccc(-n3ccnc3)cc2)nn1 | – | – | 6 | 56 | – | 11 | 4 | 17 | 80 | 15 | – | – | 7.2 | 27 | – | – | – | – | – | 0.11 | IC50 (Phosphodiesterase 1 [21]): 580 µM; IC50 (Phosphodiesterase 1 [22]): 660 µM |
